Experimental data published in ChEMBL document CHEMBL1828528, “Acyclic nucleoside thiophosphonates as potent inhibitors of HIV and HBV replication” (Eur J Med Chem, 2011).

What was measured:
[1] = target: Human immunodeficiency virus type 1 reverse transcriptase (Human immunodeficiency virus 1, UniProt Q72547); assay: Inhibition of wild-type HIV1 subtype B reverse transcriptase assessed as incorporation of [3H]dTTP
Procedure, shortened: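 Recombinant clade B HIV-1 WT RT p66/p51, co-expressed with protease in E. coli, affinity-purified and active-site titrated. Diphosphate forms assayed on activated calf thymus DNA with [3H]dTTP. Aliquots spotted in duplicate on DE81 discs, washed with ammonium formate pH 8.0 and ethanol, then scintillation counted. IC50 averaged over ≥3 independent experiments.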

[2] = tested on: Human immunodeficiency virus 1; assay: Antiviral activity against 100 TCID50 wild-type Human immunodeficiency virus 1 3B infected in CEM cells assessed as inhibition of syncytia formation after 4 days by microscopic analysis; format: functional, organism-based; settings: CCRF-CEM, 96 h
Procedure, shortened: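 Human CEM cells (~3 × 10^5 cells/cm3) infected with 100 CCID50/mL HIV-1 IIIB and seeded into wells holding compound dilutions. After 4 days at 37 °C, giant-cell (syncytium) formation was scored microscopically. EC50 is the concentration inhibiting syncytia formation by 50%.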

[3] = tested on: Human immunodeficiency virus 1; assay: Antiviral activity against 125 TCID50 wild type HIV1 LAI infected in human H9 cells assessed as reduction in viral replication measured on day 7 post infection by reverse transcriptase activity; format: functional, organism-based; settings: Human immunodeficiency virus 1, LAI, H9, 168 h
Procedure, shortened: (§1)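 PHA-P-activated PBMC (1.5 × 10^5; donor cells stimulated 3 days with 1 μg/mL PHA-P plus 5 IU/mL IL-2) or H9 cells (5 × 10^5) in RPMI-1640/10% FCS. Cells pre-treated 30 min with graded compound concentrations, then infected with HIV-1 LAI (100 or 125 TCID50). Supernatant RT activity read on day 7. EC50 from quadratic fit of % inhibition; triplicates, PBMC repeated with a second donor.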

[4] = tested on: Human immunodeficiency virus 1; assay: Antiviral activity against HIV1 clade C isolate 2914 infected in human H9 cells assessed as inhibition of viral replication; format: functional, organism-based; settings: Human immunodeficiency virus 1, clade C isolate 2914, H9
Procedure, shortened: (§2)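 H9 cells infected with HIV-1 clinical isolates of clades A, B, C, D, A/E, F and G, in the presence of graded compound concentrations. EC50 is the concentration reducing viral replication by 50%.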

[5] = Cytotoxicity against human HepAD38 cells; format: cell-based
[6] = tested on: Human immunodeficiency virus 1; assay: Antiviral activity against HIV1 clade B isolate 1722 infected in human H9 cells assessed as inhibition of viral replication; format: functional, organism-based; settings: Human immunodeficiency virus 1, clade B isolate 1722, H9; procedure, shortened: as §2
[7] = Cytotoxicity against human HuH7 cells; format: cell-based; settings: Huh-7 cells
[8] = Cytotoxicity against […]-activated human H9 cells on day 7 by MTT assay; format: cell-based
Procedure, shortened: (§3)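 Uninfected PHA-P-activated PBMC and H9 cells exposed to graded compound concentrations. Viability by MTT on day 7. CC50 from quadratic fit of % viability against concentration; triplicates.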

[9] = (§4) Cytotoxicity against human CEM cells; format: cell-based, CCRF-CEM; settings: CCRF-CEM (CEM) cells
Procedure, shortened: (§5)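 Mock-infected CEM cells cultured alongside the anti-HIV assay with compound dilutions for 4 days at 37 °C. CC50 is the concentration inhibiting CEM cell proliferation by 50%.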

[10] = tested on: Human immunodeficiency virus 1; assay: Antiviral activity against 6250 TCID50 wild type HIV1 LAI infected in human H9 cells assessed as reduction in viral replication measured on day 7 post infection by reverse transcriptase activity; format: functional, organism-based; settings: Human immunodeficiency virus 1, LAI, H9, 168 h
Procedure, shortened: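 H9 cells in RPMI-1640/10% FCS given graded compound concentrations, then infected with a high inoculum of 6250 TCID50 HIV-1 LAI. Supernatant reverse transcriptase activity measured on day 7 post infection. EC50 taken as the concentration giving 50% reduction of viral replication.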

Human alphaherpesvirus 1 [11] = assay: Antiviral activity against Herpes simplex virus type 1 KOS infected in HEL cells assessed as inhibition of virus-induced cytopathic effect; format: functional, organism-based; settings: Human alphaherpesvirus 1, KOS
Procedure, shortened: (§6)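 Confluent HEL cell monolayers inoculated with 100 CCID50 of virus. Compounds added after a 1–2 h adsorption period. Virus-induced cytopathic effect scored microscopically at 3 days post infection as % of untreated controls. EC50 derived from graphical plots.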

[12] = tested on: Human immunodeficiency virus 1; assay: Antiviral activity against HIV1 clade B isolate 2056 infected in human H9 cells assessed as inhibition of viral replication; format: functional, organism-based; settings: Human immunodeficiency virus 1, clade B isolate 2056, H9; procedure, shortened: as §2
Human alphaherpesvirus 1 [13] = assay: Antiviral activity against TK-deficient and ACR-resistant Herpes simplex virus type 1 KOS infected in HEL cells assessed as inhibition of virus-induced cytopathic effect; format: functional, organism-based; settings: Human alphaherpesvirus 1, KOS; procedure, shortened: as §6
[14] = tested on: Human immunodeficiency virus 1; assay: Antiviral activity against 100 TCID50 wild type HIV1 LAI infected in human PBMC assessed as reduction in viral replication measured on day 7 post infection by reverse transcriptase activity; format: functional, organism-based; settings: Human immunodeficiency virus 1, LAI, 168 h; procedure, shortened: as §1
[15] = Cytotoxicity against […]-activated human PBMC on day 7 by MTT assay; format: cell-based; procedure, shortened: as §3
[16] = tested on: Human immunodeficiency virus 1; assay: Antiviral activity against HIV1 clade G isolate 3187 infected in human H9 cells assessed as inhibition of viral replication; format: functional, organism-based; settings: Human immunodeficiency virus 1, clade G isolate 3187, H9; procedure, shortened: as §2
[17] = tested on: Human immunodeficiency virus 1; assay: Antiviral activity against HIV1 clade A isolate 4113 infected in human H9 cells assessed as inhibition of viral replication; format: functional, organism-based; settings: Human immunodeficiency virus 1, clade A isolate 4113, H9; procedure, shortened: as §2
[18] = tested on: Human immunodeficiency virus 1; assay: Antiviral activity against HIV1 clade C isolate 4110 infected in human H9 cells assessed as inhibition of viral replication; format: functional, organism-based; settings: Human immunodeficiency virus 1, clade C isolate 4110, H9; procedure, shortened: as §2
[19] = tested on: Human immunodeficiency virus 1; assay: Antiviral activity against HIV1 clade A/E isolate 2165 infected in human H9 cells assessed as inhibition of viral replication; format: functional, organism-based; settings: Human immunodeficiency virus 1, clade A/E isolate 2165, H9; procedure, shortened: as §2
[20] = tested on: Human immunodeficiency virus 1; assay: Antiviral activity against HIV1 clade F isolate 2338 infected in human H9 cells assessed as inhibition of viral replication; format: functional, organism-based; settings: Human immunodeficiency virus 1, clade F isolate 2338, H9; procedure, shortened: as §2
[21] = tested on: Human immunodeficiency virus 1; assay: Antiviral activity against HIV1 clade B isolate 2101 infected in human H9 cells assessed as inhibition of viral replication; format: functional, organism-based; settings: Human immunodeficiency virus 1, clade B isolate 2101, H9; procedure, shortened: as §2
[22] = Cytotoxicity against human HEL cells assessed as alteration in cellular morphology by microscopic analysis; format: cell-based
Procedure, shortened: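 Uninfected confluent Vero, CrFK, HEL or HeLa cultures incubated with serial compound dilutions (up to 200 μM) for the same period as the antiviral assays. Minimal toxic concentration is the lowest giving microscopically detectable alteration of cell morphology.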

Human alphaherpesvirus 2 = assay: Antiviral activity against Herpes simplex virus type 2 G infected in HEL cells assessed as inhibition of virus-induced cytopathic effect; format: functional, organism-based; settings: Human alphaherpesvirus 2, strain G; procedure, shortened: as §6
[23] = tested on: Human immunodeficiency virus 2; assay: Antiviral activity against 100 TCID50 wild-type Human immunodeficiency virus type 2 ROD infected in C8166 cells assessed as inhibition of syncytia formation after 4 days by microscopic analysis; format: functional, organism-based; settings: Human immunodeficiency virus 2, ISOLATE ROD, C8166, 96 h
Vaccinia virus = assay: Antiviral activity against Vaccinia virus infected in HEL cells assessed as inhibition of virus-induced cytopathic effect; format: functional, organism-based; settings: Orthopoxvirus vaccinia; procedure, shortened: as §6
Hepatitis B virus [24] = assay: Antiviral activity against Hepatitis B virus infected in human HepAD38 cells assessed as reduction in viral DNA level after 6 days by real time quantitative PCR analysis; format: functional, organism-based; settings: HePAD38, 144 h
Procedure, shortened: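 Tetracycline-regulated HepAD38 cells (5 × 10^5) induced after 2–3 days by PBS wash and feeding with medium lacking tetracycline and G418, with or without compound. Medium changed at day 3. Intracellular HBV DNA quantified by TaqMan Q-PCR at day 6 post induction against a full-genome plasmid standard curve, expressed as % of untreated. Actives retested.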

[25] = tested on: Human immunodeficiency virus 1; assay: Antiviral activity against HIV1 clade D isolate 1649 infected in human H9 cells assessed as inhibition of viral replication; format: functional, organism-based; settings: Human immunodeficiency virus 1, clade D isolate 1649, H9; procedure, shortened: as §2
Hepatitis B virus [26] = assay: Antiviral activity against Hepatitis B virus infected in human HuH7 cells assessed as reduction in viral DNA level treated day 3 to day 8 post transfection by real time quantitative PCR analysis; format: functional, organism-based; settings: Huh-7
CCRF-CEM = assay: as §4; format: cell-based; settings: ccrf-cem; procedure, shortened: as §5

**Q.** Which IC50 [1] does the source give for `Nc1ncnc2c1ncn2CCOCP(=O)(O)OP(=O)(O)OP(=O)(O)O` here?
**A.** 7 µM

**Q.** Which EC50 [2] does the source give for `C[C@H](Cn1cnc2c(N)ncnc21)OCP(=O)(O)O` [TENOFOVIR ANHYDROUS] here?
**A.** 4.1 µM

**Q.** What about the EC50 [3] of the same compound?
**A.** 230 nM

**Q.** And the EC50 [4]?
**A.** 340 nM

**Q.** What about the CC50 [5] of the same compound?
**A.** > 150 µM

**Q.** And the EC50 [6]?
**A.** 690 nM

**Q.** What about the CC50 [7] of the same compound?
**A.** > 150 µM

**Q.** What about the CC50 at 7 day [8] of the same compound?
**A.** > 100 µM

**Q.** And the CC50 [9]?
**A.** > 250 µM

**Q.** And the EC50 [10]?
**A.** 8.3 µM

**Q.** What about the EC50 (Human alphaherpesvirus 1 [11]) of the same compound?
**A.** > 200 µM

**Q.** What about the EC50 [12] of the same compound?
**A.** 1250 nM

**Q.** What about the EC50 (Human alphaherpesvirus 1 [13]) of the same compound?
**A.** > 200 µM

**Q.** And the EC50 [14]?
**A.** 3.4 µM

**Q.** What about the CC50 at 7 day [15] of the same compound?
**A.** > 100 µM

**Q.** And the EC50 [16]?
**A.** 150 nM

**Q.** And the EC50 [17]?
**A.** 5.61 µM

**Q.** And the EC50 [18]?
**A.** 830 nM

**Q.** What about the EC50 [19] of the same compound?
**A.** 510 nM

**Q.** And the EC50 [20]?
**A.** 40 nM

**Q.** What about the EC50 [21] of the same compound?
**A.** 240 nM

**Q.** And the MCC [22]?
**A.** > 200 µM

**Q.** What about the EC50 (Human alphaherpesvirus 2) of the same compound?
**A.** > 200 µM

**Q.** What about the EC50 [23] of the same compound?
**A.** 7.1 µM

**Q.** And the EC50 (Vaccinia virus)?
**A.** > 200 µM

**Q.** And the EC50 (Hepatitis B virus [24])?
**A.** 2300 nM

**Q.** What about the EC50 [25] of the same compound?
**A.** 100 nM

**Q.** For `Nc1ncnc2c1ncn2CCOCP(=O)(S)OP(=O)(O)OP(=O)(O)O` (stereo not given), which IC50 [1] is on record?
**A.** 6.8 µM

**Q.** Which EC50 [2] does the source give for `Nc1ncnc2c1ncn2CCOCP(=O)(O)O` [ADEFOVIR] here?
**A.** 5.5 µM

**Q.** What about the EC50 [3] of the same compound?
**A.** 1100 nM

**Q.** What about the EC50 [4] of the same compound?
**A.** 1450 nM

**Q.** What about the CC50 [5] of the same compound?
**A.** > 150 µM

**Q.** What about the EC50 (Hepatitis B virus [26]) of the same compound?
**A.** 6 µM

**Q.** What about the EC50 [6] of the same compound?
**A.** 1850 nM

**Q.** And the CC50 [7]?
**A.** > 150 µM

**Q.** What about the CC50 (CCRF-CEM) of the same compound?
**A.** 85 µM

**Q.** And the EC50 [10]?
**A.** 7.9 µM

**Q.** And the EC50 (Human alphaherpesvirus 1 [11])?
**A.** 89 µM

**Q.** And the EC50 [12]?
**A.** 1020 nM

**Q.** What about the EC50 (Human alphaherpesvirus 1 [13]) of the same compound?
**A.** 20 µM

**Q.** And the EC50 [14]?
**A.** 3.2 µM

**Q.** What about the CC50 at 7 day [15] of the same compound?
**A.** > 30 µM

**Q.** What about the EC50 [16] of the same compound?
**A.** 220 nM

**Q.** And the EC50 [17]?
**A.** 17.8 µM

**Q.** What about the EC50 [18] of the same compound?
**A.** 2740 nM

**Q.** And the EC50 [19]?
**A.** 320 nM

**Q.** And the EC50 [20]?
**A.** 190 nM

**Q.** What about the EC50 [21] of the same compound?
**A.** 3510 nM

**Q.** And the MCC [22]?
**A.** > 200 µM

**Q.** And the EC50 (Human alphaherpesvirus 2)?
**A.** 20 µM

**Q.** What about the EC50 [23] of the same compound?
**A.** 7 µM

**Q.** What about the EC50 (Vaccinia virus) of the same compound?
**A.** > 200 µM

**Q.** And the EC50 [25]?
**A.** 320 nM

**Q.** Which IC50 [1] does the source give for `C[C@H](Cn1cnc2c(N)ncnc21)OCP(=O)(S)OP(=O)(O)OP(=O)(O)O` (stereo not given in full) here?
**A.** 13.9 µM

**Q.** For `C[C@H](Cn1cnc2c(N)ncnc21)OCP(=O)(O)OP(=O)(O)OP(=O)(O)O`, which IC50 [1] is on record?
**A.** 11.3 µM
